# Source: PubChem
# Shown are actives, neighbours in structure and some others; about 4.6% of the full set was active somewhere.
# OX1R antag-1: antagonists of human orexin 1 receptor (OX1R) | OX1R-expressing cells, FRET antagonist read-out | inhibition, % at 6.6 µM | hit rate 1.8% among 330,000 | O43613; in the data active = inhibition mostly above about 38%, no sharp cut-off; inactive = mostly below about 40%;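 note: 0% = agonist challenge alone and 100% = reference antagonist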
# TAAR1 ag: agonists of human TAAR1; Q96RJ0; CHO RD-HGA16 TAAR1, Fluo-8 calcium fluorescence; vehicle wells 0%, saturating PEA agonist 100%; activation, % at 3 µM; hit rate 0.99% among 360,000; AID 624467;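 active = activation above the mean activation of all test compounds in the run plus 3 SD, cut at about 38% in these data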
# Target sequence (Q96RJ0 whole entry, looked up): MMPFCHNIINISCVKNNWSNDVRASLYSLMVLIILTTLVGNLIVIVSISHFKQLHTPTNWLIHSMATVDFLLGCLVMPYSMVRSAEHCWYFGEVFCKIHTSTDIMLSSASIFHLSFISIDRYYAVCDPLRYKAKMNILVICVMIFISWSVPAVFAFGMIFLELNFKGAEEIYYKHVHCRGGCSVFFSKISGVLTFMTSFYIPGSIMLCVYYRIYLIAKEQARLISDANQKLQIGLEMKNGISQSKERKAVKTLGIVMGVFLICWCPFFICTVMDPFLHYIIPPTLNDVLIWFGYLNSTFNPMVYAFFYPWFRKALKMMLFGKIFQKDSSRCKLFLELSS
#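 Assay system – CHO-derived RD-HGA16 cells with stable Gα16 and human TAAR1 · Compound dosing – one-point dosing at 3 µM (nominal) · Incubation – 17-24 h seeding, 75 min 37 °C dye, 30 min RT · Measured by – kinetic Fluo-8 calcium fluorescence · Control set – DMSO vehicle as 0%, PEA at EC100 as 100% · Repeats – single well for each compound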
# TAAR1 antag: antagonists of human TAAR1. inhibition, % at 3 µM. Q96RJ0. CHO RD-HGA16 TAAR1, Fluo-8 calcium fluorescence, antagonist. hit rate 1.5% among 360,000. AID 624466;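 active = inhibition above a per-plate cutoff, the mean inhibition of test compounds on that plate plus 3 SD, cut at about 49% in these data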;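 note: 0% = DMSO plus EC80 beta-PEA response and 100% = DMSO alone without agonist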
#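 Material: RD-HGA16 CHO cells with stable hTAAR1 and Gα16; Dosing: single nominal final test compound concentration of 3 µM; Schedule: seeding 17-24 h prior, 75-min 37 °C, 30-min RT dye loading; Detection: kinetic Fluo-8 calcium fluorescence measurement; Measure: % inhibition from peak post-agonist over basal fluorescence ratio; Benchmarks: vehicle and agonist controls.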
# OX1R antag-2: human HCRTR1 antagonism | CHO/OX1R cells, Fluo-8 calcium fluorescence, orexin A | inhibition, % at 5 µM | hit rate 0.43% among 330,000 | O43613;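 active = inhibition above its plate's threshold, mean inhibition of all tested compounds on the plate plus 3 SD, cut at about 37% in these data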;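 note: 0% = orexin A challenge wells and 100% = SB-334867-A antagonist wells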
# GPR7 antagonist: blocks human GPR7 receptor signaling | P48145 | GPR7-expressing cells, fluorescence antagonist assay | inhibition, % at 4.4 µM | hit rate 1.1% among 290,000 | AID 1861; in the data active = inhibition above about 16%, passing the limit was not always enough;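 note: cells stimulated with the agonist NPW; 0% = agonist with vehicle and 100% = vehicle without agonist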
# Target sequence (P48145 whole entry, looked up): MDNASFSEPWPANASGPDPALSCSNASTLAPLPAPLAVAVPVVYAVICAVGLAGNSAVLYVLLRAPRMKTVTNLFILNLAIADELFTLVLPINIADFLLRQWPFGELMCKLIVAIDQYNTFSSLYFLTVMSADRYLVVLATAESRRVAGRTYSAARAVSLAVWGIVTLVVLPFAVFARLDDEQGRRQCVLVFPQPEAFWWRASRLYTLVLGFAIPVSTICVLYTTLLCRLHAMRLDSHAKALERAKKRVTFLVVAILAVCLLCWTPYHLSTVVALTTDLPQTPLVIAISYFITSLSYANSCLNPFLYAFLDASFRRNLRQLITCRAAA
# CHO parental Ca: counter-screen: ATP calcium response change in parental CHO cells. parental CHO-K1, ATP-induced calcium, Fluo-8 fluorescence. hit rate 0.63% among 330,000. inhibition, % at 5.6 µM;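 active = inhibition above that plate's mean sample inhibition plus 3 SD, cut at about 26% in these data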;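 note: 0% = ATP-challenged DMSO wells and 100% = DMSO wells without ATP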
#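 Test system: parental CHO cells; detection: calcium-sensitive Fluo-8 fluorescence; evaluation: percent inhibition of calcium signal; also added: ATP as calcium-mobilizing challenge; repeats: one well per compound; control set: ATP-challenged DMSO wells low, unchallenged DMSO wells high; compound: single nominal dose of 5.6 µM per compound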
# Active calls of the source: *; / = no result shown.
SMILES,OX1R antag-1,TAAR1 ag,TAAR1 antag,OX1R antag-2,GPR7 antagonist,CHO parental Ca
CC(C)N(Cc1nc(-c2ccc(Cl)cc2)no1)C(=O)C(c1ccccc1)c1ccccc1,16,7,1,-34,-7,4
CN1CCCCC(NC(=O)c2cccc(C(F)(F)F)c2)C1=O (stereo unspecified),/,0,7,/,/,/
COc1cc(C(=O)N/C(=C\c2cn(C)c3ccccc23)C(=O)NCCN2CCOCC2)cc(OC)c1OC,17,0,-16,-23,-5,-14
CC1=CC(=O)C=C(C)C1=NOS(=O)(=O)c1ccccc1,/,19,52*,/,40*,/
CC1(C)CC(=O)C2=C(C1)NC(=O)CC2,/,1,-10,/,/,/
O=C(NCCN1CCN(c2ccc([N+](=O)[O-])cc2)CC1)NCc1ccccc1,34*,13,-3,-12,-1,1
COc1cccc(-c2ncc3ccccc3c2COC(=O)N2CCOCC2)c1,12,23,56*,-9,/,-19
COc1ccc(NC(=O)N2CCc3cc(OC)c(OC)cc3C2)cc1,3,1,-6,1,-7,3
CSc1ccc(-c2cc(=O)c3ccccc3o2)cc1,68*,2,-13,38,-6,-14
Cc1cccn2c(=O)c3cc(C(=O)NCC4CCCO4)c(=N)n(CC4CCCO4)c3nc12 (stereo unspecified),63*,-3,-10,-21,-4,-16
COC(=O)C1=C(C)N(Cc2ccc(C(F)(F)F)cc2)C(=NCc2ccccc2C(F)(F)F)NC1c1ccccc1 (stereo unspecified),/,4,18,/,/,/
Cc1ccc(C(=O)NC(=S)NCc2ccccc2)cc1,11,2,-7,-25,-19,-13
O=C(CCc1ccccc1)N/N=C/c1cc(Br)ccc1O,11,5,15,-13,-3,-9
CC(C)C(=O)Nc1ccc(C(=O)NNC(=S)NC(=O)c2cccs2)cc1,14,-1,6,-6,-9,-8
COc1ccc(-c2nn(-c3ccccc3)cc2C(=O)Nc2nccs2)cc1,26,12,48,-11,12,-15
CCOC(=O)C1=C(C(=O)OCC)C2N(Cc3ccc(Br)cc3)c3ccccc3[C@@]23C[C@@H](C(=O)OC)N(S(=O)(=O)c2ccc(C(F)(F)F)cc2)C3=N1 (stereo partly specified),/,2,-27,/,/,/
O=C1c2ccccc2C2Cc3nnccc3CN12 (stereo unspecified),/,1,-24,/,/,/
Cc1cc(C(=O)N/N=C\c2ccc(COc3ccc([N+](=O)[O-])cc3)o2)ccc1[N+](=O)[O-],24,14,54*,4,-5,-1
O=C(Nc1ccccc1C(=O)OCC(=O)c1c[nH]c2ccccc12)c1ccco1,50*,6,48,12,0,-1
Cc1nnc2n1N=CC=C(C(C)(C)C)S2,14,0,15,1,6,0
O=C(NC1CCCC1)[C@@H]1CCCN1C(=O)[C@@H](NS(=O)(=O)c1ccc(F)cc1F)c1ccccc1,/,1,-14,/,/,/
CNCCCOc1ccc(C(C)(C)c2ccccc2)cc1,/,/,/,/,8,/
Cc1cc(C)c2c(N)c(C(=O)c3ccccc3Cl)sc2n1,12,15,34,7,-2,-2
COc1ccc2cc3cc(C(=O)NCCN4CCc5ccccc5C4)oc3nc2c1,42*,/,/,-18,-3,-11
O=C1C(Cl)=C(Nc2ccc3cn[nH]c3c2)C(=O)c2ccccc21,54*,-4,62*,59*,41*,64*
SMILES,OX1R antag-1,TAAR1 ag,TAAR1 antag,OX1R antag-2,GPR7 antagonist,CHO parental Ca
O=C(Nc1ccccc1O)c1ccccc1O,13,10,0,9,-2,37*
O=C(COC(=O)c1cc(S(=O)(=O)Nc2ccccc2Cl)ccc1O)Nc1ccc(F)c(F)c1F,34*,5,10,16,/,-6
COc1cc(NC(=O)c2cc3cccc(OC)c3o2)cc(C(=O)Nc2cccc(C(F)(F)F)c2)c1,12,21,87*,24,/,42*
O=C(CSc1ccc2ccccc2n1)NCc1ccc2c(c1)OCO2,54*,2,-2,-6,-21,-27
Nc1[nH]n(-c2ccccc2)c(=O)c1N=Nc1ccc2ncsc2c1,53*,6,27,-3,-10,-12
O=C(COC(=O)c1cc(=O)[nH]c2ccc(Br)cc12)c1ccccc1,18,41*,26,-38,1,-21
N#Cc1ccc(C(=O)N2CCCCC2c2cc(C(=O)Nc3ccccc3Cl)no2)cc1 (stereo unspecified),/,5,-16,/,/,/
COc1cccc(C(c2nnnn2Cc2ccccc2)N2CCN(C3CCCC3)CC2)c1OC (stereo unspecified),15,24,53*,-25,1,1
Nc1c2ccccc2nc2ccccc12,56,6,1,1,-15,-7
O=C(c1ccco1)N1CCN(c2c([N+](=O)[O-])nn(-c3ccc(Cl)cc3)[n+]2[O-])CC1,42*,-1,-15,-18,1,-18
C=CCN=C1NC(CCc2ccccc2)C(C(=O)OC)=C(C)N1Cc1ccccc1C(F)(F)F (stereo unspecified),/,10,-9,/,/,/
COc1cccc(OC)c1C(=O)Nc1ccc(Br)c(C(=O)c2ccccc2)c1,19,-1,53*,-26,-13,-22
COC(=O)c1ccc(CN2C(=O)C(C)N(C(=O)c3c(F)cccc3F)c3ccccc32)cc1 (stereo unspecified),5,42*,83*,-29,8,-13
CCCCNC(=S)N(C)/N=C/c1ccc(OCC(=O)Nc2ccc(OC)cc2)c(OC)c1,25,16,58*,3,-13,9
COc1ccc(OC)c(N(CC(=O)NC2CC3CCC2C3)S(=O)(=O)c2ccccc2)c1 (stereo unspecified),46*,6,-22,-41,20,-40
COc1ccc(CN(C)C(=O)c2cc(S(=O)(=O)NCc3ccccc3)ccc2C)c(OC)c1,33*,6,40,10,/,1
O=C(N/N=C/c1ccc([N+](=O)[O-])s1)C(O)c1ccccc1 (stereo unspecified),56*,0,10,-5,-6,-6
CCOC(=O)c1ccc(NC(=O)N2CCc3ccccc32)cc1,19,6,9,-22,-6,-17
CN(C)CCCN=c1cc(-c2ccccc2)oc2ccc(Cl)cc12,/,4,12,/,16,/
O=C(Nc1ccccc1C(F)(F)F)c1cc(-c2cccc(O)c2)on1,9,7,16,3,-11,51*
CCOC(=O)N1CCN(C(=O)C[C@@H]2C[C@@]3(C(=O)OC)CC(C)(C)CC=C3N(Cc3ccccc3)C2=O)CC1,/,0,-14,/,/,/
COc1ccc(-c2noc(CSc3nnc(Cc4ccccc4)n3-c3cccc(C)c3)n2)cc1OC,39*,5,11,3,-1,-12
C#CCN1CC(COc2ccccc2)Oc2cccc(Oc3ccc(OC)cc3)c2S1(=O)=O (stereo unspecified),/,0,12,/,/,/
CCN=C1NC(c2cccc(Cl)c2)C(C(=O)OC)=C(C)N1Cc1ccccc1C(F)(F)F (stereo unspecified),/,9,-1,/,/,/
COc1cccc(N(CC(=O)NCCSCc2ccc(Cl)cc2)S(C)(=O)=O)c1,12,5,2,-26,5,-10
Cc1ccc(S(=O)(=O)N2CCCCC2)cc1C(=O)OC(C)C(=O)NCC1CCCCC1 (stereo unspecified),/,0,-10,/,/,/
